Test results taken from ChEMBL document CHEMBL4257543, “Structural optimization and antibacterial evaluation of rhodomyrtosone B analogues against MRSA strains” (Medchemcomm, 2018).
Converted amounts (≈) assume the structure as drawn. The source made the active and inactive calls. The rule behind the calls is not given here.

Experiments:
Staphylococcus aureus [1] = experiment: Antibacterial activity against Staphylococcus aureus ATCC 29213 by micro dilution susceptibility test; type: functional
Summary of the method: (§1)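 Microbroth dilution MIC in Mueller–Hinton broth following CLSI guidelines, vancomycin as positive control; resazurin added as visible growth indicator. Assays run at least in triplicate.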

Staphylococcus aureus [2] = experiment: Antibacterial activity against Staphylococcus aureus CMCC 26003 by micro dilution susceptibility test; type: functional; summary of the method: as §1
Staphylococcus aureus [3] = experiment: Antibacterial activity against methicillin-resistant Staphylococcus aureus JCSC 2172 by micro dilution susceptibility test; type: functional; summary of the method: as §1
Staphylococcus aureus [4] = experiment: Antibacterial activity against methicillin-resistant Staphylococcus aureus JCSC 3063 by micro dilution susceptibility test; type: functional; summary of the method: as §1
Staphylococcus aureus [5] = experiment: Antibacterial activity against methicillin-resistant Staphylococcus aureus JCSC 4469 by micro dilution susceptibility test; type: functional; summary of the method: as §1
Staphylococcus aureus [6] = experiment: Antibacterial activity against methicillin-resistant Staphylococcus aureus JCSC 4744 by micro dilution susceptibility test; type: functional; summary of the method: as §1
Staphylococcus aureus [7] = experiment: Antibacterial activity against methicillin-resistant Staphylococcus aureus N315 by micro dilution susceptibility test; type: functional; summary of the method: as §1
Bacillus cereus = experiment: Antibacterial activity against Bacillus cereus ATCC 10876 by micro dilution susceptibility test; type: functional
Summary of the method: (§2)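 Microbroth dilution MIC in Mueller–Hinton broth following CLSI guidelines, with vancomycin as positive control; assays run at least in triplicate.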

Cutibacterium acnes = experiment: Antibacterial activity against Propionicibacterium acnes ATCC 6919 by micro dilution susceptibility test; type: functional
Summary of the method: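 Microbroth dilution MIC in Mueller–Hinton broth following CLSI guidelines; […]; resazurin added as visible growth indicator; vancomycin positive control; at least triplicate.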

[8] = tested on: Staphylococcus epidermidis; experiment: Antibacterial activity against Staphylococcus epidermidis ATCC 12228 by micro dilution susceptibility test; type: functional; summary of the method: as §2
Enterococcus faecium = experiment: Antibacterial activity against vancomycin-resistant Enterococcus faecium by micro dilution susceptibility test; type: functional; summary of the method: as §1
Paenibacillus polymyxa = experiment: Antibacterial activity against Bacillus polymyxa ATCC 842 by micro dilution susceptibility test; type: functional; summary of the method: as §2
Escherichia coli = experiment: Antibacterial activity against Escherichia coli ATCC 8739 by micro dilution susceptibility test; type: functional; summary of the method: as §2
Salmonella typhi = experiment: Antibacterial activity against Salmonella typhi CMCC 44102 by micro dilution susceptibility test; type: functional, Salmonella enterica subsp. enterica serovar Typhi; settings: Salmonella enterica; summary of the method: as §1
Staphylococcus aureus [9] = experiment: Selectivity ratio of MIC for methicillin-resistant Staphylococcus aureus JCSC 2172 to MIC for methicillin-resistant Staphylococcus aureus JCSC 4788; type: functional
Staphylococcus aureus [10] = experiment: Selectivity ratio of MIC for methicillin-resistant Staphylococcus aureus JCSC 4744 to MIC for methicillin-resistant Staphylococcus aureus JCSC 4788; type: functional
Staphylococcus aureus [11] = experiment: Selectivity ratio of MIC for methicillin-resistant Staphylococcus aureus 85/2082 to MIC for methicillin-resistant Staphylococcus aureus JCSC 4788; type: functional
[12] = Selectivity ratio of IC50 for human MCF7 cells to MIC for methicillin-resistant Staphylococcus aureus JCSC 4788; type: toxicity
Summary of the method: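 Ratio of 24 h MTT cytotoxicity IC50 (compound 1.5625–100 μg mL−1, 0.5% DMSO control) to MIC against MRSA JCSC 4788 from CLSI microbroth dilution in MHB; IC50 values expressed as mean ± SD.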

Staphylococcus aureus [13] = experiment: Bactericidal activity against methicillin-resistant Staphylococcus aureus JCSC 4788 assessed as reduction in colony forming units at 4 times MIC measured after 4 hrs by time kill assay relative to control; type: functional; set-up: scale not given: the % may be the effect or the level left
Summary of the method: (§3)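 Time-kill per CLSI: overnight MRSA JCSC 4788 adjusted in 0.85% NaCl to 10^6–10^7 CFU mL−1 and exposed to 0.5×, 1×, 2× and 4× MIC at 35 °C, vancomycin as comparator. Viable plate counts at 0.5, 2, 4, 8 and 24 h; two independent experiments.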

Staphylococcus aureus [14] = experiment: Bactericidal activity against methicillin-resistant Staphylococcus aureus JCSC 4788 assessed as bacterial killing at 2 MIC measured within 2 hrs by time kill assay relative to control; type: functional; summary of the method: as §3
Staphylococcus aureus [15] = experiment: Induction of cytoplasmic membrane depolarization in methicillin-resistant Staphylococcus aureus JCSC 4788 at 0.5 to 2 times MIC measured within 1 min by Disc3(5) staining based fluorescence spectrophotometric method; type: functional, organism-based
Summary of the method: (§4)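 Exponential-phase MRSA JCSC 4788 washed and set to OD620 0.1 in 5 mM HEPES pH 7. Cells loaded with 0.4 μM DiSC3(5) plus 100 mM KCl for 20 min at 37 °C with agitation. Compound added at 0.5–8× MIC and fluorescence followed at ex 660/em 670 nm; mean ± SD.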

Staphylococcus aureus [16] = experiment: Induction of cytoplasmic membrane hyperpolarization in methicillin-resistant Staphylococcus aureus JCSC 4788 at 4 to 8 times MIC measured up to 9 mins by Disc3(5) staining based fluorescence spectrophotometric method; type: functional, organism-based; summary of the method: as §4
Staphylococcus aureus [17] = experiment: Induction of membrane disruption in methicillin-resistant Staphylococcus aureus JCSC 4788 assessed as increase in fluorescence intensity at MIC measured after 3 hrs by SYTOX green dye based fluorescence assay; type: functional, organism-based
Summary of the method: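 Exponential-phase MRSA JCSC 4788 washed and set to OD620 0.4 in 0.85% NaCl, exposed to serial compound concentrations for 3 h, then 3 μM SYTOX Green for 20 min. Fluorescence read at ex 504/em 523 nm with melittin as positive control and vancomycin as comparator; mean ± SD, n = 3.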

## CCCCCCCC(=O)c1c(O)cc(O)c2c1OC1=C(C(=O)C(C)(C)C(=O)C1(C)C)C2CC(C)C (stereo not drawn)
Staphylococcus aureus [1]
  MIC: 0.5 µg/mL (≈ 1.03 µM)
Staphylococcus aureus [2]
  MIC: 0.25 µg/mL (≈ 0.516 µM)
Staphylococcus aureus [3]
  MIC: 0.25 µg/mL (≈ 0.516 µM)
Staphylococcus aureus [4]
  MIC: 0.25 µg/mL (≈ 0.516 µM)
Staphylococcus aureus [5]
  MIC: 0.25 µg/mL (≈ 0.516 µM)
Staphylococcus aureus [6]
  MIC: 0.125 µg/mL (≈ 0.258 µM)
Staphylococcus aureus [7]
  MIC: 0.25 µg/mL (≈ 0.516 µM)
Bacillus cereus
  MIC: 0.5 µg/mL (≈ 1.03 µM)
Cutibacterium acnes
  MIC: 0.25 µg/mL (≈ 0.516 µM)
[8]
  MIC: 0.25 µg/mL (≈ 0.516 µM)
Enterococcus faecium
  MIC: 2 µg/mL (≈ 4.13 µM)
Paenibacillus polymyxa
  MIC: > 32 µg/mL
Escherichia coli
  MIC: > 32 µg/mL
Salmonella typhi
  MIC: > 32 µg/mL
Staphylococcus aureus [9]
  Selectivity ratio: 0.5 - 2
Staphylococcus aureus [10]
  Selectivity ratio: 0.5 - 2
Staphylococcus aureus [11]
  Selectivity ratio: 0.5 - 2
[12]
  Selectivity ratio: 39.9
Staphylococcus aureus [13]
  Activity: 99.9%
Staphylococcus aureus [14]
  Activity: >90%
Staphylococcus aureus [15]
  Activity: Active
Staphylococcus aureus [16]
  Activity: Active
Staphylococcus aureus [17]
  Activity: Active
